# Test results: ChEMBL document CHEMBL3351585, “Design, synthesis and biological evaluation of novel peptides with anti-cancer and drug resistance-reversing activities” (Eur J Med Chem, 2015)
# pIC50: −log10 of the molar value. Active and inactive are the calls of the source. The rule behind the calls is not given here.
# Assays:
# [1] = Retention time of the compound by UPLC method; type: physicochemical
# MCF7 [2] = test: Anticancer activity against human MCF7 cells after 48 hrs by MTT assay; type: functional, cell-based; settings: MCF7, 48 h
# Summary of the method: (§1)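 Cells grown in RPMI1640 with 10% heat-inactivated FBS and 1% penicillin-streptomycin at 37 °C, 5% CO2. Log-phase cells were seeded at 5 × 10^3/well 24 h before treatment, exposed to a range of peptide concentrations for 48 h, then given MTT for 4 h. Formazan was dissolved in DMSO and A490 read. Survival was computed relative to untreated wells, and IC50 taken from the survival curve.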
# K562 = test: Anticancer activity against human K562 cells after 48 hrs by MTT assay; type: functional, cell-based; settings: K562, 48 h; summary of the method: as §1
# [3] = Cytotoxicity against human GES-1 cells after 48 hrs by MTT assay; type: cell-based; settings: GES1, 48 h; summary of the method: as §1
# [4] = Toxicity in rabbit erythrocytes assessed as induction of hemolysis at 160 uM incubated for 1 hr by microplate reader assay; type: cell-based, Oryctolagus cuniculus; settings: erythrocyte
# Summary of the method: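 Rabbit red blood cells in PBS were mixed 1:1 by volume with peptide solution and incubated 1 h at 37 °C, then spun at 1000 g for 5 min. Hemoglobin in the supernatant was read at 540 nm. PBS defined 0% hemolysis and 0.1% Triton X-100 defined 100%.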
# [5] = Anticancer activity against human MCF7/ADR cells after 48 hrs by MTT assay; type: functional, cell-based; settings: NCI/ADR-RES; summary of the method: as §1
# [6] = Anticancer activity against human K562/ADR cells after 48 hrs by MTT assay; type: functional, cell-based; summary of the method: as §1
# MCF7 [7] = test: Induction of cell membrane alteration in human MCF7 cells at 20 uM incubated for 30 mins by acridine orange/ethidium bromide double staining method; type: functional, cell-based
# Summary of the method: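 MCF-7 cells were plated at 1 × 10^5/well and grown 24 h, then given peptide for 30 min. Cells were washed twice with PBS and stained 10 min in the dark with cold PBS containing acridine orange and ethidium bromide. Excess dye was washed off, then cells were imaged by fluorescence microscopy. Red EB staining marks membrane-compromised cells.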
# MCF7 [8] = test: Induction of cell membrane morphology changes in human MCF7 cells at 20 uM incubated for 30 mins by scanning electron microscopy; type: functional, cell-based
# Summary of the method: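 MCF-7 cells were grown 24 h on coverslips at 1 × 10^5/well and exposed to peptide for 30 min. Cells were gently PBS-washed, fixed in 2.5% glutaraldehyde, and examined by scanning electron microscopy.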
# [9] = Drug uptake in cytosol of human MCF7 cells at 20 uM incubated for 5 mins or 30 mins by fluorescein isothiocyanate labeling based fluorescence microscopy; type: ADME, cell-based
# Summary of the method: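 MCF-7 cells were plated at 1 × 10^5/well and grown 24 h, then exposed to FITC-labeled peptides for 5 min or 30 min. Cells were washed three times with cold PBS, and intracellular fluorescence was imaged by fluorescence microscopy.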
# MCF7 [10] = test: Induction of mitochondrial membrane potential depolarization in human MCF7 cells at 20 uM incubated for 2 hrs by JC1 staining; type: functional, cell-based
# Summary of the method: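 MCF-7 cells were plated at 1 × 10^5/well, grown 24 h, and treated with peptide for 2 h. Mitochondrial membrane potential was assessed with a JC-1 kit by imaging red and green fluorescence.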
# MCF7 [11] = test: Induction of cytochrome c release in human MCF7 cells at 20 uM incubated for 2 hrs by ELISA method (reference value: 364.2 +/- 20.5 ng); type: functional
# MCF7 [12] = test: Induction of cytochrome c release in extracellular region of human MCF7 cells at 20 uM incubated for 2 hrs by ELISA method (reference value: 15.7 +/- 0.77 ng); type: functional
# MCF7 [13] = test: Induction of cytochrome c release in cytoplasm of human MCF7 cells at 20 uM incubated for 2 hrs by ELISA method (reference value: 44.1 +/- 2.7 ng); type: functional
# MCF7 [14] = test: Induction of cytochrome c release in mitochondria of human MCF7 cells at 20 uM incubated for 2 hrs by ELISA method (reference value: 347.8 +/- 14.5 ng); type: functional
# MCF7 [15] = test: Antimigratory activity in human MCF7 cells assessed as inhibition of cell migration at 5 uM incubated for 48 hrs by wound healing assay; type: functional, cell-based
# Summary of the method: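 MCF-7 cells were seeded at 2 × 10^5/well and grown 24 h to 90% confluence. A cell-free gap was scratched, and cells migrated in serum-free medium with peptide for 48 h. Wound closure was photographed at 0 h and 48 h.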
# MCF7 [16] = test: Antimigratory activity in human MCF7 cells assessed as inhibition of cell migration at 5 uM incubated for 48 hrs by transwell migration assay; type: functional, cell-based
# Summary of the method: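 Transwell chambers with a porous membrane separating upper and lower compartments. 4 × 10^4 MCF-7 cells were placed in the upper chamber in peptide-containing medium and incubated 48 h. Cells that reached the lower membrane surface were counted.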
# NCI/ADR-RES = test: Potentiation of adriamycin-induced cytotoxicity against human MCF7/ADR cells at 5 uM after 48 hrs by MTT assay; type: functional, cell-based
# Summary of the method: (§2)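 ADM-resistant MCF-7/ADM or K562/ADM cells, grown in RPMI1640 with 10% FBS at 37 °C and 5% CO2, were seeded at 1 × 10^4 per well and held 24 h. Fixed peptide was added, followed by graded ADM concentrations, for 48 h. MTT was then given for 4 h at 37 °C, formazan dissolved in DMSO and absorbance read at 570 nm. Verapamil served as positive control.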
# K562/Adr = test: Potentiation of adriamycin-induced cytotoxicity against human K562/ADR cells at 5 uM after 48 hrs by MTT assay; type: functional, cell-based; summary of the method: as §2
# [17] = Increase in adriamycin uptake in human MCF7/ADR cells at 5 uM after 2.5 hrs by fluorescence microscopy; type: ADME, cell-based; settings: nci/adr-res
# Summary of the method: (§3)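 2 × 10^5 MCF-7/ADM or K562/ADM cells were co-incubated 2.5 h with ADM plus peptide, or with verapamil as comparator. Cells were washed with cold PBS and ADM fluorescence was imaged by fluorescence microscopy.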
# [18] = Increase in adriamycin uptake in human K562/ADR cells at 5 uM after 2.5 hrs by fluorescence microscopy; type: ADME, cell-based; summary of the method: as §3
# [19] = Increase in adriamycin uptake in human MCF7/ADR cells at 5 uM after 2.5 hrs by fluorescence spectrophotometry; type: ADME, cell-based; settings: nci/adr-res
# Summary of the method: (§4)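 2 × 10^5 MCF-7/ADM or K562/ADM cells were co-incubated 2.5 h with ADM plus peptide, or with verapamil as comparator. After washing in cold PBS, cells were lysed in 0.75 M HCl/0.2% Triton X-100 in isopropanol. Lysate ADM fluorescence was measured by spectrofluorometry at ex 460/em 610 nm.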
# [20] = Increase in adriamycin uptake in human K562/ADR cells at 5 uM after 2.5 hrs by fluorescence spectrophotometry; type: ADME, cell-based; summary of the method: as §4
# MCF7 [21] = test: Induction of cytochrome c release in human MCF7 cells at 5 to 20 uM incubated for 2 hrs by ELISA method
Compound,Retention_time [1] [min],pIC50 (MCF7 [2]),pIC50 (K562),pIC50 [3],Activity [4],also measured
H-VKRFKKFFRKLKKDV-NH2,3.38,4.70,4.35,3.92,Non-toxic,–
H-VKRFKKFFRKLKKSV-NH2,3.38,4.66,4.57,3.99,Non-toxic,pIC50 [5]: 4.62; pIC50 [6]: 4.50; Activity (MCF7 [7]): Active; Activity (MCF7 [8]): Active; Drug uptake [9]: Active; Activity (MCF7 [10]): Active; Activity (MCF7 [11]): 353.4 ng; Activity (MCF7 [12]): 14.7 ng; Activity (MCF7 [13]): 60.3 ng; Activity (MCF7 [14]): 301.4 ng; inhibition (MCF7 [15]): Active; inhibition (MCF7 [16]): Active; Activity (NCI/ADR-RES): Active; Activity (K562/Adr): Active; Activity [17]: Active; Activity [18]: Active; Activity [19]: Active; Activity [20]: Active; Activity (MCF7 [21]): Dose-dependent effect
H-VKRFKKFFRKLKKTV-NH2,3.44,4.72,4.77,3.96,Non-toxic,–
H-VKRFKKFFRKLKKQV-NH2,3.31,4.84,4.79,3.99,Non-toxic,–

# These reach a higher pIC50 (MCF7 [2]). Values come first.
Retention_time [1] [min],pIC50 (MCF7 [2]),pIC50 (K562),Compound,pIC50 [3],Activity [4],also measured
3.69,5.31,5.30,H-VKRFKKFFRKLKKVV-NH2,4.19,Non-toxic,–
3.74,5.89,5.43,H-VKRFKKFFRKLKKFV-NH2,4.28,Non-toxic,–
–,6.44,6.35,COc1cccc2c1C(=O)c1c(O)c3c(c(O)c1C2=O)C[C@@](O)(C(=O)CO)C[C@@H]3O[C@H]1C[C@H](N)[C@H](O)[C@H](C)O1 [DOXORUBICIN],6.28,–,pIC50 [5]: 4.28; pIC50 [6]: 4.17
